Experimental data as given in ChEMBL document CHEMBL1777714, “Optimization of triazoles as novel and potent nonphlorizin SGLT2 inhibitors” (Bioorg Med Chem Lett, 2011).
≈ marks a conversion by molar mass, not a printed value.

Columns and labels:
[1] = Solubility of the compound in phosphate buffered saline; type: physicochemical
Method in brief: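 Solubility measured in PBS buffer, reported in µg/mL.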

[2] = Cmax in rat at 100 mg/kg, sc; type: ADME, organism-based; set-up: dose 100 mg/kg, route subcutaneous; conditions: in vivo
Rattus norvegicus [3] = assay: AUC (0 to 24 hrs) in rat at 100 mg/kg, sc; type: ADME, organism-based, Plasma; set-up: time < 24 hr, dose 100 mg/kg, route subcutaneous; conditions: in vivo
[4] = Tmax in rat at 100 mg/kg, sc; type: ADME, organism-based; set-up: dose 100 mg/kg, route subcutaneous; conditions: in vivo
Rattus norvegicus [5] = assay: AUC (0 to 24 hrs) in rat at 70 mg/kg, sc; type: ADME, organism-based, Plasma; set-up: time < 24 hr, dose 70 mg/kg, route subcutaneous; conditions: in vivo
[6] = Tmax in rat at 70 mg/kg, sc; type: ADME, organism-based; set-up: dose 70 mg/kg, route subcutaneous; conditions: in vivo
[7] = Cmax in rat at 70 mg/kg, sc; type: ADME, organism-based; set-up: dose 70 mg/kg, route subcutaneous; conditions: in vivo

solubility [1] [µg/mL] | Compound | other results
1.6 (≈ 3 µM) | O=C1COc2c(Cl)cc(Cl)cc2N1Cc1nnc(CCc2ccc(Cl)cc2)n1CCC(F)(F)F | –
2.2 (≈ 4.25 µM) | O=C1COc2c(cc(Cl)cc2[N+](=O)[O-])N1Cc1nnc(-c2ccc(Cl)cn2)n1CCC(F)(F)F | –
1 (≈ 2.16 µM) | CCCn1c(CN2C(=O)COc3c2cc(Cl)cc3[N+](=O)[O-])nnc1-c1ccc(Cl)cn1 | –
2 (≈ 4.52 µM) | CCCn1c(CN2C(=O)COc3c2cc(C)cc3[N+](=O)[O-])nnc1-c1ccc(Cl)cn1 | –
1.1 (≈ 2.67 µM) | CCCn1c(CN2C(=O)COc3c(C)cc(C)cc32)nnc1-c1ccc(Cl)cn1 | –
64 (≈ 170 µM) | CCCn1c(CN2C(=O)COc3c(C)cc(C)cc32)nnc1-c1ccccn1 | Cmax [2]: 1050 nM; AUC (Rattus norvegicus [3]): 16.2 µM·h; Tmax [4]: 8 h
80 (≈ 181 µM) | CCCn1c(CN2C(=O)COc3c2cc(Cl)cc3[N+](=O)[O-])nnc1-c1ncccc1C | –
19 (≈ 45.6 µM) | CCCn1c(CN2C(=O)COc3c(C)cc(C)cc32)nnc1[C@@H]1C[C@H]1c1ccccc1 | –
23 (≈ 53.4 µM) | CCCn1c(CN2C(=O)COc3c(C)cc(C)cc32)nnc1[C@@H]1CCc2ccccc2C1 | –
35 (≈ 84 µM) | CCCn1c(CN2C(=O)COc3c(C)cc(C)cc32)nnc1C1Cc2ccccc2C1 | AUC (Rattus norvegicus [5]): 61.6 µM·h; Tmax [6]: 24 h; Cmax [7]: 3.5 µM
